Values joined by “and” are separate entries in the source; they are usually repeats but may differ in a detail not shown here. Identical values can stand only once.
Tests used:
[1] = test system: Rattus norvegicus; assay: Biodistribution in Rat lung after 30 minutes of iv administration; assay type: ADME, organism-based; conditions: in vivo, 0.5 h
In short: (§1)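 125I-labeled compound solubilized in normal saline with Tween-20 and given iv to rats, about 5-30 μCi (9-83 μg) per animal. Three to five rats per time point. Rats killed by exsanguination under ether anesthesia at 5 min, 30 min or 24 h. Organs minced, blotted free of blood and counted for radioiodine. Lines with "per g" are % administered dose per gram ± SEM.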

[2] = test system: Rattus norvegicus; assay: Biodistribution in Rat liver after 5 minutes of iv administration; assay type: ADME, organism-based; conditions: in vivo; in short: as §1
[3] = test system: Rattus norvegicus; assay: Biodistribution in Rat lung after 24 hours of iv administration; assay type: ADME, organism-based; conditions: in vivo; in short: as §1
[4] = test system: Rattus norvegicus; assay: Biodistribution in Rat lung after 5 minutes of iv administration; assay type: ADME, organism-based; conditions: in vivo; in short: as §1
[5] = test system: Rattus norvegicus; assay: Biodistribution in Rat blood after 24 hours of iv administration; assay type: ADME, organism-based; conditions: in vivo; in short: as §1
[6] = test system: Rattus norvegicus; assay: Biodistribution in Rat blood after 30 minutes of iv administration; assay type: ADME, organism-based; conditions: in vivo, 0.5 h; in short: as §1
[7] = test system: Rattus norvegicus; assay: Biodistribution in Rat blood after 5 minutes of iv administration; assay type: ADME, organism-based; conditions: in vivo; in short: as §1
[8] = test system: Rattus norvegicus; assay: Biodistribution in Rat heart after 24 hours of iv administration; assay type: ADME, organism-based; conditions: in vivo; in short: as §1
[9] = test system: Rattus norvegicus; assay: Biodistribution in Rat heart after 30 minutes of iv administration; assay type: ADME, organism-based; conditions: in vivo, 0.5 h; in short: as §1
[10] = test system: Rattus norvegicus; assay: Biodistribution in Rat heart after 5 minutes of iv administration; assay type: ADME, organism-based; conditions: in vivo; in short: as §1
[11] = test system: Rattus norvegicus; assay: Biodistribution in Rat liver after 24 hours of iv administration; assay type: ADME, organism-based; conditions: in vivo; in short: as §1
[12] = test system: Rattus norvegicus; assay: (§2) Biodistribution in Rat liver after 30 minutes of iv administration; assay type: ADME, organism-based; conditions: in vivo, 0.5 h; in short: as §1
[13] = test system: Rattus norvegicus; assay: as §2; assay type: ADME, organism-based; conditions: in vivo, 0.5 h; in short: as §1; remark: listed apart in the source
[14] = test system: Rattus norvegicus; assay: Compound was evaluated for the lipid soluble radioactivity extracted from rat liver at 0.5 hr after intravenous administration.; assay type: functional
In short: (§3)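 Liver and plasma taken 0.5 or 24 h after iv dosing of 125I-labeled compound in rats (n = 3-5). Extracted by a modified Folch procedure; value is % lipid (CHCl3/MeOH)-extractable radioactivity ± SEM. Extracts run on TLC in hexane/ethyl acetate 5:2 against unlabeled standard, then 1-cm strips counted to give % parent compound.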

[15] = test system: Rattus norvegicus; assay: Compound was evaluated for the lipid soluble radioactivity extracted from rat plasma at 0.5 hr after intravenous administration.; assay type: functional; in short: as §3
[16] = test system: Rattus norvegicus; assay: Liver radioactivity after iv administration of compound (30 min) in rats; assay type: functional, organism-based
In short: (§4)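 Rats (3-5 per time point) dosed iv with about 5-30 μCi (9-83 μg) of 125I-labeled compound in saline containing Tween-20. Killed by exsanguination under ether at 5 min, 30 min or 24 h. Liver removed, minced, blotted and counted. Values are % administered dose per organ, based on each animal's actual liver weight, ± SEM.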

[17] = test system: Rattus norvegicus; assay: Liver radioactivity after iv administration of compound (5 min) in rats; assay type: functional, organism-based; in short: as §4
[18] = test system: Rattus norvegicus; assay: Compound (125I labeled) was evaluated for the total radioactivity in albumin 5 min after intravenous administration.; assay type: functional; design: concentration or dose not given beside the values
In short: (§5)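 Rat plasma taken 5 or 30 min after iv dosing of 125I-labeled compound (saline/Tween-20) and run on polyacrylamide gel electrophoresis. Gels sectioned and each section gamma-counted. Radioactivity in each band (stacking gel, lipoproteins, albumin, below-albumin) is given as % of total radioactivity applied to the gel.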

[19] = test system: Rattus norvegicus; assay: Evaluated for the total radioactivity in below albumin at 30 min after intravenous administration.; assay type: functional; in short: as §5
[20] = test system: Rattus norvegicus; assay: Compound (125I labeled) was evaluated for the total radioactivity in high-density lipoprotein 5 min after intravenous administration.; assay type: functional; in short: as §5
[21] = test system: Rattus norvegicus; assay: Compound (125I labeled) was evaluated for the total radioactivity in high-density lipoprotein, at 30 min after intravenous administration.; assay type: functional; in short: as §5
[22] = test system: Rattus norvegicus; assay: Compound (125I labeled) was evaluated for the total radioactivity in low-density lipoprotein 5 min after intravenous administration.; assay type: functional; design: concentration or dose not given beside the values; in short: as §5
[23] = test system: Rattus norvegicus; assay: Compound (125I labeled) was evaluated for the total radioactivity in low-density lipoprotein, at 30 min after intravenous administration.; assay type: functional; in short: as §5
[24] = test system: Rattus norvegicus; assay: Compound (125I labeled) was evaluated for the total radioactivity in stacking gel 5 min after intravenous administration.; assay type: functional; in short: as §5
[25] = test system: Rattus norvegicus; assay: Compound (125I labeled) was evaluated for the total radioactivity in stacking gel at 30 min after intravenous administration.; assay type: functional; in short: as §5
[26] = test system: Rattus norvegicus; assay: Compound (125I labeled) was evaluated for the total radioactivity in albumin at 30 min after intravenous administration.; assay type: functional; design: concentration or dose not given beside the values; in short: as §5
[27] = test system: Rattus norvegicus; assay: Compound was evaluated for the lipid soluble radioactivity extracted from rat plasma at 24 hr after intravenous administration.; assay type: functional; in short: as §3
[28] = test system: Rattus norvegicus; assay: Compound was evaluated for the lipid soluble radioactivity extracted from rat liver at 24 hr after intravenous administration.; assay type: functional; in short: as §3
[29] = test system: Rattus norvegicus; assay: Liver radioactivity after iv administration of compound (24 h) in rats; assay type: functional, organism-based; in short: as §4

Row | SMILES | Biodistribution [1] [%] | Biodistribution [2] | Biodistribution [3] [%] | Biodistribution [4] [%] | Biodistribution [5] [%] | Biodistribution [6] [%] | Biodistribution [7] [%] | Biodistribution [8] [%] | Biodistribution [9] [%] | Biodistribution [10] [%] | Biodistribution [12] [%] | Biodistribution [13] [%] | Extracted [14] [%] | Parent compound [14] [%] | Parent compound [15] [%] | Radioactivity [16] | Radioactivity [17] | Total radioactivity [18] [%] | Total radioactivity [20] [%] | Total radioactivity [21] [%] | also measured
1 | Nc1c(I)cc(I)c(CCCCCCCCCCCC(=O)OCC(COC(=O)CCCCCCCCCCCc2c(I)cc(I)c(N)c2I)OC(=O)CCCCCCCCCCCc2c(I)cc(I)c(N)c2I)c1I | 0.67 | 0.6% and 6.94% | 0.09 | 1.13 | 0.07 | 0.91 | 1.46 | 0.05 | 0.65 | 2.67 | 5.24 | 5.24 | 76.5 | 68.8 | 24.1 | 45.7 | 53.8 | 30.2 | 27.2 | 33.6 | Biodistribution [11]: 0.1% and 0.71%; Total radioactivity [19]: 5.5% and 12.6%; Total radioactivity [22]: 12.7%; Total radioactivity [23]: 6.2%; Total radioactivity [24]: 24.4%; Total radioactivity [25]: 5.8%; Total radioactivity [26]: 40.6%
2 | Nc1c(I)cc(I)c(CCC(=O)OCC(COC(=O)CCc2c(I)cc(I)c(N)c2I)OC(=O)CCc2c(I)cc(I)c(N)c2I)c1I | 6.63 | 0.44% and 8.02% | 2.64 | 6.69 | 0.05 | 1.71 | 2.15 | 0.19 | 0.82 | 1.93 | 10.4 | 10.38 | 94.8 | 97.3 | 94.5 | 75.5 | 60.5 | 10.5 | 38.4 | 34.5 | Extracted [27]: 83.3%; Parent compound [27]: 68.2%; Extracted [28]: 91.1%; Parent compound [28]: 96.5%; Extracted [15]: 89%; Radioactivity [29]: 86.2; Total radioactivity [19]: 3.2% and 4.1%; Total radioactivity [22]: 29.6%; Total radioactivity [23]: 27.6%; Total radioactivity [24]: 18.3%; Total radioactivity [25]: 20.2%; Total radioactivity [26]: 13.8%
3 | CCCCCCCCCCCCCCCC(=O)OC(COC(=O)CCCCCCCCCCCCCCCCc1c(I)cc(I)c(N)c1I)COC(=O)CCCCCCCCCCCCCCCCc1c(I)cc(I)c(N)c1I | 1.03 | 0.67% and 4.76% | 0.08 | 1.45 | 0.07 | 1.97 | 4.78 | 0.03 | 0.87 | 0.87 | 4.2 | 4.2 | 42.3 | 25.3 | 28.8 | 32.7 | 33.8 | 26.2 | 34.4 | 24.8 | Biodistribution [11]: 0.13% and 0.37%; Extracted [27]: 44.1%; Parent compound [27]: 18%; Extracted [28]: 63.5%; Parent compound [28]: 17.3%; Extracted [15]: 70.9%; Radioactivity [29]: 2.59; Total radioactivity [22]: 32.9%; Total radioactivity [23]: 14.2%; Total radioactivity [24]: 2.5%; Total radioactivity [25]: 9.7%; Total radioactivity [26]: 37.1%

Reference: ChEMBL document CHEMBL1123382, “Potential tumor- or organ-imaging agents. 27. Polyiodinated 1,3-disubstituted and 1,2,3-trisubstituted triacylglycerols” (J Med Chem, 1986)
